Most compounds without a hit are left out; they make up all but 3% or so of the library.
TAAR1 agonist – agonists of human TAAR1. Q96RJ0. CHO RD-HGA16 TAAR1, Fluo-8 calcium fluorescence; vehicle wells 0%, saturating PEA agonist 100%. activation, % at 3 µM. 360,000 tested, 0.99% active. AID 624467;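 active means activation above the mean activation of all test compounds in the run plus 3 SD, cut at about 38% in these data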
Target sequence (Q96RJ0 whole entry, looked up): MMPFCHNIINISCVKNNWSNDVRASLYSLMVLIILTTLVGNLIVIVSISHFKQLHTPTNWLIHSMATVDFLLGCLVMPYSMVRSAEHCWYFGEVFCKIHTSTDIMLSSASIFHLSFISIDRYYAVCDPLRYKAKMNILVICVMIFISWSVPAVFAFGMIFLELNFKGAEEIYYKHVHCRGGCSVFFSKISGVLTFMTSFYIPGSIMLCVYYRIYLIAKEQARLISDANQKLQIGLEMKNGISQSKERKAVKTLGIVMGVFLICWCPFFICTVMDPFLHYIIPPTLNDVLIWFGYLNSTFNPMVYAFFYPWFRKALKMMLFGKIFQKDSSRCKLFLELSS
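test system = CHO RD-HGA16 cells carrying human TAAR1 plus Gα16 | schedule = 17-24 h seeding, 75 min 37 °C dye, 30 min RT | compound dosing = 3 µM single concentration | control set = DMSO and PEA EC100 | replicates = n 1 | signal = Fluo-8 fluorescence, 5 s baseline then 140 s kinetic read | measure = percent activation vs PEA EC100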
CHRM4 agonist – agonists of human muscarinic M4 receptor (CHRM4); CHO-K1 hM4/Gqi5, Fluo-8 calcium fluorescence; vehicle 0%, full acetylcholine response 100%; activation, % at 3 µM; 360,000 tested, 0.14% active;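 active means activation above the run mean over all test wells plus 3 SD, cut at about 32% in these data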;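 further: peak over basal fluorescence ratio per well then scaled between controls; 0% = DMSO wells and 100% = acetylcholine at EC100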
M4 antag – antagonists of human muscarinic M4 receptor (CHRM4); CHO-hM4 cells, ACh EC80, Fluo-8 calcium fluorescence; inhibition, % at 3 µM; 360,000 tested, 0.73% active; AID 624125;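 active means inhibition above its plate's cutoff, the mean inhibition of sample wells plus 3 SD, cut at about 27% in these data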;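 further: 0% = acetylcholine EC80 with DMSO and 100% = DMSO without agonist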
TAAR1 antag – antagonists of human TAAR1; Q96RJ0; CHO RD-HGA16 TAAR1, Fluo-8 calcium fluorescence, antagonist; inhibition, % at 3 µM; 360,000 tested, 1.5% active; AID 624466;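 active means inhibition above a per-plate cutoff, the mean inhibition of test compounds on that plate plus 3 SD, cut at about 49% in these data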;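 further: 0% = DMSO plus EC80 beta-PEA response and 100% = DMSO alone without agonist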
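Test system: hTAAR1-expressing CHO RD-HGA16 cells, Gα16-coupled; Probe or stimulus: EC80 β-phenethylamine stimulus; Compound dosing: single nominal final test compound concentration of 3 µM; Timing: 140 s kinetic read after compound, 140 s after agonist; Signal: Fluo-8 calcium-sensitive fluorescence; Measure: % inhibition of agonist calcium response; Controls: DMSO and EC80 PEA controls.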
M4 PAM – potentiates acetylcholine response at human M4 receptor; P08173; CHO-K1 hM4/Gqi5, Fluo-8 calcium fluorescence, ACh EC20; 0% = ACh EC20, 100% = maximal ACh; activation, % at 3 µM; 360,000 tested, 0.4% active;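 active means activation above its plate's cutoff, the mean activation of sample wells plus 3 SD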
Active calls of the source: *; . = not tested or not shown.

SMILES	TAAR1 agonist	CHRM4 agonist	M4 antag	TAAR1 antag	M4 PAM
CC(C)CN(C(=O)COC(=O)C12CC3CC(CC(Cl)(C3)C1)C2)c1c(N)n(Cc2ccccc2)c(=O)[nH]c1=O	2.4	-0.5	0.3	-7.5	0.2
COC(=O)[C@]12C[C@H](CC(=O)NCC3CCCCC3)C(=O)N(CCC3=CCCCC3)C1=C[C@H](COCc1ccccc1)O[C@@H]2C	-1.1	.	.	-22.1	.
COc1ccc(S(=O)(=O)N2CCN(C(=O)c3cc(-c4ccc(Br)cc4)n[nH]3)CC2)cc1OC	10.3	24.9	5.5	61.8*	-8.7
Cc1cc2cc3c(cc2nc1SCC(=O)N1CCN(C(=O)c2ccco2)CC1)OCO3	9.6	0.8	-3.5	-32.1	14.9
Cc1ccc(CN(c2ccc(C(=O)NCc3ccccn3)cc2)S(C)(=O)=O)cc1	37.5*	5.4	-3.0	16.6	9.4
COc1ccc(-c2cc(C(=O)N3CCN(S(=O)(=O)c4ccccc4)CC3)[nH]n2)cc1	8.9	5.0	-14.8	8.3	12.6
O=C(c1[nH]c(C(F)(F)F)nc1-c1ccccc1)N1CCN(c2ncc(C(F)(F)F)cc2Cl)CC1	48.5*	37.2*	22.4	48.9*	-8.1
Cc1ccc(C(=O)N2CCC3(CC2)NCCc2[nH]cnc23)cc1C	1.3	3.3	-1.2	-0.8	16.6*
O=C(Cc1ccc(NC(=O)C2CCCN(C(=O)c3ccccc3)C2)cc1)Nc1cccc(C(=O)N2CCCCC2)c1 (configuration not stated)	1.7	.	.	-39.4	.
CCN(CC)S(=O)(=O)c1cc(NC(=O)C2CCN(c3ncnc4sc(C)c(C)c34)CC2)ccc1Cl	5.1	6.3	4.6	65.1*	-2.1
COc1ccccc1N1C(=O)C2C(C(=O)c3ccccc3)=NN(c3ccc(Br)cc3)C2C1=O (configuration not stated)	34.4	19.7	37.5*	6.2	-7.0
O=C(c1ccc([N+](=O)[O-])cc1)N(Cc1ccc(Cl)cc1Cl)N1C(=O)CCCC1=O	1.5	0.8	66.8*	14.8	-0.3
COc1ccc(Cc2cc(NCc3ccccc3)c3ncn(C(C)C)c3c2)cc1	38.1*	7.5	-3.8	15.8	20.7
CCOC(=O)C1=CCN(S(=O)(=O)c2cccc(Cl)c2)C1c1ccc(Cl)c(Cl)c1 (configuration not stated)	1.5	.	.	17.3	.
c1coc(CNc2nc(-c3cccs3)cs2)c1	-0.2	0.9	-6.0	-4.9	11.8
CC(C)N(C(=O)CSc1nc2c([nH]1)c(=O)n(C)c(=O)n2C)c1ccccc1	2.1	0.8	-16.4	-28.4	16.9*
O=C(Oc1cccc(Nc2ncnc3ccccc23)c1)c1ccccc1Cl	14.0	15.4	34.4*	73.6*	-13.7
Cc1nnc(NC(=O)c2c(-c3ccccc3)noc2C)s1	2.5	0.0	6.8	-8.3	-3.0
CSC(=S)N/N=C/c1ccc(Br)cc1	12.3	1.6	-16.1	-2.1	23.1*
COC(=O)[C@]12C[C@H](CC(=O)NCc3ccccc3)C(=O)N(Cc3ccc4c(c3)OCO4)C1=C[C@H](COCc1ccccc1)O[C@@H]2C	0.3	.	.	6.3	.
CCCCCc1c(CC)ncn1CCc1ccccc1OC	48.0*	11.7	19.6	52.8*	-14.2
Cc1cc(C)n(-c2nc(Nc3ccccc3C)nc(-n3nc(C)cc3C)n2)n1	39.1*	.	.	87.5*	.
O=S(=O)(c1cccs1)N1CCN(c2ccnc3cc(Cl)ccc23)CC1	0.3	-1.2	100.3*	34.9	-17.4
O=C(CN1CCN(c2ccc(F)cc2)CC1)Nc1ccccc1C(=O)NCCc1ccccc1	17.6	6.9	-6.6	43.3	-1.2
O=C(CN1CCOCC1)NCCc1ccccc1	24.2	7.0	24.3	-8.4	24.3*
Cc1cccc(N2CCN(C(=O)Cn3nc(C)n4cccc4c3=O)CC2C)c1 (configuration not stated)	1.4	12.2	-1.5	-11.3	-4.4
Cc1ccc(COn2c(-c3ccc(Cl)cc3)nc3ccc([N+](=O)[O-])cc32)cc1	34.3	9.9	0.8	27.1	-4.0
CCCCCn1cc(CCC(=O)Nc2ccc(Oc3cccnc3)cc2)c2ccccc21	-1.4	.	.	3.0	.

Screening results (PubChem BioAssay)
